# Most compounds without a hit are left out; they make up all but 1.8% or so of the library.
# CHRM5 PAM: human M5 muscarinic receptor positive allosteric modulators, primary screen, CHO-K1 cells, Fluo-8 calcium fluorescence; CHO-K1 hM5, ACh EC20 PAM; 0% = ACh EC20, 100% = ACh EC100; activation, % at 3 µM; actives 0.3% (n = 360,000); AID 624038, 2012;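 active = activation above the run cutoff, the mean activation of all test compounds plus 3 SD, cut at about 18% in these data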
#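 System: CHO-K1 hM5 cells. Reagent: acetylcholine, EC20 level. Compound dosing: single dose, 3 µM nominal final test concentration. Timing: Post-acetylcholine fluorescence recording 140 s. Detection: Fluo-8 calcium fluorescence. Read-out: % activation, ACh-normalized. Benchmarks: ACh EC20 and EC100 wells. Repeats: singlicate, one well per test compound.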
# M4 antag: human M4 muscarinic receptor antagonists, primary screen, CHO cells, Fluo-8 calcium fluorescence. inhibition, % at 3 µM. actives 0.73% (n = 360,000). CHO-hM4 cells, ACh EC80;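 active = inhibition above its plate's cutoff, the mean inhibition of sample wells plus 3 SD, cut at about 27% in these data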;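 note: 0% = acetylcholine EC80 with DMSO and 100% = DMSO without agonist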
# Target sequence (P08173 whole entry, looked up): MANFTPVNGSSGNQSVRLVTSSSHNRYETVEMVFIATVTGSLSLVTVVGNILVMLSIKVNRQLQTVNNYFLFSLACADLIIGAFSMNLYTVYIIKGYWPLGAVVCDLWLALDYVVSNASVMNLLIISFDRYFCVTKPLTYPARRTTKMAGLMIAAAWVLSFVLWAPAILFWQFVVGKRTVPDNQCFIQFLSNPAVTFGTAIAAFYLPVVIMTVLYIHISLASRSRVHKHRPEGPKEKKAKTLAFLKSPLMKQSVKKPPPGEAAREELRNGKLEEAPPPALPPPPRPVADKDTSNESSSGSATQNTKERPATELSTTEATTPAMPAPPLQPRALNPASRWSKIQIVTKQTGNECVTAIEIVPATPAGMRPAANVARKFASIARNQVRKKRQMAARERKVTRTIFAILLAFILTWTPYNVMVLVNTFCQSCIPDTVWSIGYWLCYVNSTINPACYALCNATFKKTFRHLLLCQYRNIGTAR
# CHRM4 agonist: human M4 muscarinic receptor agonists, primary screen, CHO-K1 cells, Fluo-8 calcium fluorescence | CHO-K1 hM4/Gqi5; vehicle 0%, full acetylcholine response 100% | activation, % at 3 µM | actives 0.14% (n = 360,000) | AID 624127, 2012;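 active = activation above the run mean over all test wells plus 3 SD, cut at about 32% in these data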;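 note: peak over basal fluorescence ratio per well then scaled between controls; 0% = DMSO wells and 100% = acetylcholine at EC100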
# CHRM4 PAM: human M4 muscarinic receptor positive allosteric modulators, primary screen, CHO-K1 cells, Fluo-8 calcium fluorescence; Muscarinic acetylcholine receptor M4 (Homo sapiens), P08173; CHO-K1 hM4/Gqi5, ACh EC20; 0% = ACh EC20, 100% = maximal ACh; activation, % at 3 µM; actives 0.4% (n = 360,000); AID 624126, 2012;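 active = activation above its plate's cutoff, the mean activation of sample wells plus 3 SD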
# M5 ag: human M5 muscarinic receptor agonists, primary screen, CHO-K1 cells, Fluo-8 calcium fluorescence. activation, % at 3 µM. Muscarinic acetylcholine receptor M5 (Homo sapiens), P08912. actives 0.19% (n = 360,000). CHO-K1 hM5 cells; 0% DMSO wells, 100% maximal acetylcholine response;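 active = activation above the run's mean over test compounds plus 3 SD, cut at about 23% in these data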;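 note: signal is peak over basal fluorescence ratio across the kinetic read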
# CHRM5 antagonist: human M5 muscarinic receptor antagonists, primary screen, CHO cells, Fluo-8 calcium fluorescence | CHO-hM5 cells, ACh EC80 | AID 624040, 2012 | actives 0.59% (n = 360,000) | inhibition, % at 3 µM | Muscarinic acetylcholine receptor M5 (Homo sapiens), P08912;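 active = inhibition above a per-plate cutoff, the mean of that plate's test compounds plus 3 SD, cut at about 27% in these data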;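 note: 0% = acetylcholine EC80 with DMSO and 100% = DMSO without agonist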
# * hit, by the source's call.
SMILES,CHRM5 PAM,M4 antag,CHRM4 agonist,CHRM4 PAM,M5 ag,CHRM5 antagonist
COc1ccc(S(=O)(=O)N2CCC(C(=O)N[C@H](C(=O)NC3CCCC3)C(C)C)CC2)cc1,0.9,0.0,0.5,0.8,-4.3,7.3
O=C(Nc1ccc(F)cc1)Nc1ccccc1F,-10.4,-5.4,6.9,1.7,0.3,9.0
CC1(Oc2cccc(F)c2)CCN(Cc2csc3ccccc23)C1 (stereo not given),-2.6,7.4,-1.6,-3.9,-1.6,-2.2
CC1CCN(c2ccc(C=O)o2)CC1,3.8,3.4,0.0,-7.8,-1.4,3.0
CC(C)(C)C(=O)Nc1cccc(-c2nc3ccccc3c(=O)o2)c1,-0.1,-6.5,-2.1,2.8,4.5,0.6
COC(=O)c1ccccc1-n1c(C)nc(=O)c(-c2ccccc2)c1C,-2.9,5.3,0.4,0.5,-1.7,11.9
Cc1cc(C)c(C#N)c(Sc2nc(C)c([N+](=O)[O-])c(C)c2C#N)n1,-4.2,34.0*,1.8,41.5*,-6.8,8.4
CCCCNc1c(-c2ccc(Sc3ccc(OC)cc3)cc2)nc2cc(C)ccn12,-13.1,43.6*,3.8,-12.8,-5.3,11.2
CCn1c2c(c(=N)c3c1CCC3)CCC2,-11.4,-2.8,0.8,-2.1,-3.8,31.7*
CCN(CC)S(=O)(=O)c1cccc(NC(=O)Nc2cccc(C(F)(F)F)c2)c1,-16.3,11.4,15.2,-15.2,9.0,34.0*
Cc1ccc(C(=O)OCC(=O)Nc2cc(Cl)ccc2C#N)o1,2.5,-0.8,0.8,8.1,-1.2,-0.9
Cc1ccc(S(=O)(=O)N2CCOCC2)cc1NC(=O)COC(=O)C1CCC1,0.6,-8.9,2.1,2.5,-0.2,-1.4
O=C(CCNS(=O)(=O)c1ccccc1)NCC1CCCCC1,-3.7,-0.3,1.0,20.7*,2.3,2.3
CC#CC(=O)N1CCC(n2nccc2NC(=O)CCc2ccccc2)CC1,-2.9,-5.9,0.7,-3.7,-0.6,2.3
O=C(O)CC(SCC(=O)Nc1ccccc1)C(=O)O (stereo not given),5.8,-12.3,0.5,22.0*,1.1,-2.0
CN1C(=O)/C(=C/c2ccc(C(F)(F)F)cc2)Sc2ccc(C(=O)N3CCN(c4ccccn4)CC3)cc21,-12.4,-25.1,4.9,5.5,-4.6,37.0*
CS(=O)(=O)Nc1cccc(-c2cn3c(n2)SCC3)c1,-4.9,-7.6,0.1,7.5,-7.3,31.3*
CCOC(=O)C1C(=O)C=C(c2ccc(C)cc2)CC1c1ccccc1 (stereo not given),-9.0,-3.4,1.0,-5.0,-5.8,0.9
C[N+](C)(C)c1ccc(/C=N/Nc2nc(Cl)c(C#N)c(Cl)c2Cl)cc1,-5.2,0.6,2.7,-0.9,31.9*,-4.2
COc1ccc(N2CCN(S(=O)(=O)c3ccc4c(c3)CC(C)N4C(=O)C3CC3)CC2)cc1 (stereo not given),-12.6,7.7,0.3,-6.0,-3.0,27.0*
CCOC(=O)C1(Cc2ccc(OC)cc2)CCN(C(=O)CN2CCCCC2=O)CC1,-9.5,-9.0,2.1,2.5,-1.9,28.4*
COc1cccc(NC(=O)CN2C(=O)C(c3ccc(C)cc3)=NC23CCCCCC3)c1,-5.6,5.1,-0.6,0.0,0.1,7.5
Cc1c2cnn(CC(=O)NCCCN3CCCCC3)c(=O)c2c(C)n1Cc1ccccc1,-1.4,8.6,0.2,-6.5,-3.3,3.5
O=C1C(c2c(O)[nH]c3ccccc23)=Nc2ccccc21,-0.3,-12.6,2.7,-0.5,0.7,-3.1
N#C/C(=C/c1ccc(N2CCCCC2)o1)C(=O)Nc1ccc(Cl)cc1,-25.7,44.7*,170.3*,-18.7,56.0*,54.7*
SMILES,CHRM5 PAM,M4 antag,CHRM4 agonist,CHRM4 PAM,M5 ag,CHRM5 antagonist
O=c1c2cnn(-c3ccc(F)cc3)c2ncn1Cc1cccnc1,28.6*,-16.1,4.0,4.2,2.2,-2.3
Cc1cc(C(=O)N2CCCC(C(=O)c3ccc4ccccc4c3)C2)n(C)n1 (stereo not given),-2.0,-2.3,2.3,-2.3,-1.2,-12.1
N#C/C(=C\c1ccco1)C(=O)NCc1ccccc1,7.4,-6.6,0.1,-2.9,-0.4,-9.3
CCOc1ccc(S(=O)(=O)Nc2cccc(C(=O)N3CC(C)OC(C)C3)c2)cc1 (stereo not given),-1.5,3.7,1.6,-4.8,6.6,-2.8
Cc1ccc(C(=O)C2CCN(C(=S)NCCCOC(C)C)CC2)cc1,22.9*,-16.5,3.8,5.9,7.4,-16.6
O=C(CCCN1C(=O)/C(=C\c2cccs2)SC1=S)Nc1cccc(C(=O)O)c1,0.1,-19.5,1.4,21.1*,-2.0,-4.9
COC(=O)c1ccc2[nH]c(C)cc(=O)c2c1,1.3,54.9*,0.0,-18.1,-3.3,-1.6
CCCCNC(=O)C1(C)CCN1Cc1cc(C)ccc1C (stereo not given),0.7,-1.3,-1.8,0.5,3.1,7.2
CN(C)c1ccc(CNC(=O)C2Cc3c(-c4ccccc4Oc4ccccc4)ccnc3O2)cc1 (stereo not given),-0.5,-12.9,-2.1,3.6,-1.0,-3.5
Cc1ccc(-c2csc(NC(=O)c3ccc(-c4ccccc4)cc3)n2)o1,-5.7,39.5*,8.6,-10.0,8.4,15.9
c1ccc2c(c1)OCC(CNCC1COc3ccccc3O1)O2 (stereo not given),-4.8,11.4,1.0,-0.8,-0.8,7.4
Cn1c2ccccc2c(=O)c2ccc(C#CC3(O)CCCCC3)cc21,-41.1,10.3,37.3*,-15.9,-1.3,16.8
CC(C)NC(=O)c1ccc(CN2CCC(Cc3ccccc3)CC2)cc1,-24.0,66.9*,1.1,-16.3,-23.5,5.6
CC(=O)c1c(C)[nH]c(C)c1C(C)=O,27.2*,-7.6,1.4,32.0*,-0.1,-17.6
O=S(=O)(NN=C1CCCCCC1)c1ccccc1,0.8,3.4,0.5,4.5,-1.2,-6.7
COc1cc([N+](=O)[O-])ccc1NC(=O)Nc1ccc2c(c1)OCCO2,22.0*,1.2,0.3,-4.6,4.3,11.3

# From PubChem
